{"source": "paper PMC4303873", "about": "(Scientific Reports, 2015)", "key": {"[1]": {"system": "Normal human epidermal melanocytes", "assay": "Melanin quantification assay in normal human melanocytes", "format": "cell-based", "conditions": "50 μM, 72 hours", "method_in_brief": "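Normal human epidermal melanocytes in Medium 254 with HMGS, trypsinized into M2 medium and seeded at 1 × 10^5 cells/well. After 24 h, treated for 72 h at 37°C. […] Cell pellets dissolved in 1N NaOH at 70°C for 1 h and spun at 10,000 × g for 10 min. Supernatant OD405 measured.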"}, "[2]": {"system": "zebrafish embryos", "assay": "Zebrafish in vivo assay", "conditions": "for decrease of pigmentation level of zebrafish: 50 μM, 9 to 57 hpf (48 h exposure)", "method_in_brief": "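Synchronized zebrafish embryos, three per well in 200 μl embryo medium. Test compound solutions (in 1% DMSO), 10–50 μM, added from 9 to 57 hpf (48 h exposure). […] At 57 hpf, embryos anesthetized in tricaine, mounted in 1% methyl cellulose and photographed under a stereomicroscope. Body pigmentation scored by phenotype and by image pixel measurement.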"}, "[3]": {"system": "ICR male mice", "assay": "Acute oral toxicity study in mice", "format": "in vivo", "method_in_brief": "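ICR male mice (Crl:CD1), 24 animals randomized into 4 groups of six. Single oral gavage at 1500, 3000 or 6000 mg/kg, or vehicle (4% Tween 80 in water for injection), at 20 ml/kg adjusted to pre-dose body weight. Mortality checked twice daily and clinical signs once daily, SD3–SD14. Body weight taken SD1, SD8 and SD15. Gross necropsy of thoracic and abdominal cavities on SD15.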"}, "[4]": {"target": "mushroom tyrosinase", "assay": "Mushroom tyrosinase inhibition assay and IC50 determination", "format": "biochemical"}, "[5]": {"assay": "Cell viability", "format": "cell-based, human", "conditions": "human, normal human epidermal melanocytes", "method_in_brief": "(§1)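 Normal human epidermal melanocytes grown in Medium 254 with HMGS. Confluent cells trypsinized, resuspended in Melanocyte Growth Medium M2 and seeded at 2 × 10^4 cells/well. After 24 h, exposed to test compound at 5 or 50 μM at 37°C for 72 h. […] Viability read by MTT.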"}, "[6]": {"system": "Normal human epidermal melanocytes", "assay": "Cell viability", "format": "cell-based", "conditions": "concentration ranging from 0 to 50 μM", "method_in_brief": "as §1"}}}
{"molecule": "O=c1cc(CO)occ1O", "note": "[kojic acid, reference compound]", "values": [{"measurement": "decrease of melanin content", "setting": "[1]", "result": "very few or no melanin content decrease"}, {"measurement": "decrease of pigmentation level of zebrafish", "setting": "[2]", "result": 12.9, "unit": "%"}]}
{"molecule": "Oc1ccc(CSCc2ccc(O)cc2)cc1", "note": "[T1, bis(4-hydroxybenzyl)sulfide]", "values": [{"measurement": "dose with no adverse toxic effects", "setting": "[3]; ICR mice, single oral dose", "result": "up to 6000 mg/kg"}, {"measurement": "body weight and body gain versus control mice", "setting": "[3]; single oral dose 1500, 3000, and 6000 mg/kg", "result": "no difference"}, {"measurement": "death and clinical symptoms", "setting": "[3]; single oral dose 1500, 3000, and 6000 mg/kg, 14 days observation", "result": "no death and abnormal clinical symptom"}, {"measurement": "gross lesions at necropsy", "setting": "[3]; single oral dose 1500, 3000, and 6000 mg/kg, SD15", "result": "no observable gross lesion"}, {"measurement": "Ki", "setting": "[4]; Dixon plot", "result": "0.058 ± 0.006", "unit": "µM"}, {"measurement": "type of inhibition", "setting": "[4]; Dixon plot", "result": "strong competitive inhibitor"}, {"measurement": "IC50", "setting": "[4]; L-tyrosine substrate, dopachrome at 475 nm, triplicate", "result": 0.53, "unit": "µM"}, {"measurement": "viability at 72 h, 5 µM", "setting": "[5]", "result": 99.2, "unit": "%"}, {"measurement": "viability at 72 h, 50 µM", "setting": "[5]", "result": 97.2, "unit": "%"}, {"measurement": "cytotoxicity to normal human melanocyte cells", "setting": "[6]", "result": "non-cytotoxic"}, {"measurement": "decrease of pigmentation level of zebrafish", "setting": "[2]", "result": "about 41.4%"}, {"measurement": "decrease of pigmentation relative to kojic acid", "setting": "[2]; both at 50 μM", "result": 3, "unit": "fold"}, {"measurement": "adverse side effects in zebrafish", "setting": "[2]; zebrafish, in vivo", "result": "without any adverse side effects"}]}
{"molecule": "OC[C@H]1O[C@H](Oc2ccc(O)cc2)[C@H](O)[C@@H](O)[C@@H]1O", "note": "[α-arbutin]", "values": [{"measurement": "decrease of melanin content", "setting": "[1]", "result": "very few or no melanin content decrease"}]}
{"molecule": "OC[C@H]1O[C@@H](Oc2ccc(O)cc2)[C@H](O)[C@@H](O)[C@@H]1O", "note": "[β-arbutin]", "values": [{"measurement": "decrease of melanin content", "setting": "[1]", "result": "very few or no melanin content decrease"}]}
